ChEMBL document CHEMBL3808283, “Biological Characterization and in Vivo Assessment of the Activity of a New Synthetic Macrocyclic Antifungal Compound” (J Med Chem, 2016)
Converted amounts (≈) assume the structure as drawn. The source made the active and inactive calls. The rule behind the calls is not given here.

How the values were obtained:
[1] = test system: Candida albicans; assay: Upregulation of orf19.3378 gene expression in Candida albicans SC5314 at 3 uM after 45 mins by microarray method relative to control; type: functional
Summary of the method: (§1)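 Log-phase cultures in liquid YEPD were exposed to 3 µM compound (final) for 15 or 45 min, with untreated controls sampled at the same times, in three biological replicates. Total RNA was extracted by glass-bead/phenol-chloroform disruption and integrity-checked. One-color Cy3-labelled cRNA (600 ng) was hybridized for 17 h at 65 °C to 8 × 15K arrays, and fold change was taken versus control.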

[2] = test system: Candida albicans; assay: Antifungal activity against azole-resistant Candida albicans isolate DSY296 in immunocompetent Balb/c mouse candidiasis model assessed as reduction in CFU count in spleen at 40 mg/kg/day, ip regime measured on day 7 post infection; type: functional, organism-based
Summary of the method: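 Immunocompetent BALB/c mice, 10 per strain group, received 7 × 10^4 CFU of C. albicans in 200 µL saline via the lateral vein. Drug was given i.p. daily at 40 mg/kg/day as a 0.1 mg/mL solution in DMSO/PEG 400 (2:1), 100 µL per dose. On day 7, spleen and kidneys were weighed, homogenized, and plated on YPD agar (2 days, 30 °C) for CFU/g. Analysis used Wilcoxon rank-sum, P<0.05.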

[3] = Antifungal activity against Geotrichum silvicola measured at 72 hrs by broth dilution assay; type: functional
Summary of the method: (§2)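 EUCAST broth microdilution, including the update for non-fermenting yeasts (Cryptococcus, Geotrichum), on clinical and reference yeast isolates. Incubated at 37 °C and read at 24, 48 and 72 h. MIC taken as the lowest concentration with no visible growth. For Cryptococcus and Geotrichum, MICs were read only once growth was visible in the control row.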

[4] = test system: Candida albicans; assay: Upregulation of ARE2 gene expression in Candida albicans SC5314 at 3 uM after 45 mins by microarray method relative to control; type: functional
Summary of the method: (§3)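 Log-phase C. albicans SC5314 in liquid YEPD exposed to 3 µM final for 15 or 45 min; untreated controls taken at the same time points. Three biological replicates. RNA extracted by glass-bead/phenol-chloroform method and integrity checked. One-color Cy3-labeled cRNA (600 ng) hybridized 17 h at 65 °C to 8 × 15K arrays. Expression expressed as fold change versus control.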

[5] = test system: Candida albicans; assay: Antifungal activity against azole-susceptible Candida albicans isolate DSY294 in immunocompetent Balb/c mouse candidiasis model assessed as reduction in CFU count in kidney at 40 mg/kg/day, ip regime measured on day 7 post infection; type: functional, organism-based
Summary of the method: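 Immunocompetent BALB/c mice, groups of 10, were injected in the lateral tail vein with 7 × 10^4 CFU of C. albicans in 200 µL saline. Drug was given ip daily at 40 mg/kg/day in DMSO/PEG 400 2:1 (0.1 mg/mL, 100 µL). Kidneys were taken on day 7, homogenized and plated on YPD agar for 2 days at 30 °C. Read-out was CFU/g; Wilcoxon rank-sum test, P<0.05.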

[6] = test system: Candida albicans; assay: Upregulation of orf19.6873.1 gene expression in Candida albicans SC5314 at 3 uM after 45 mins by microarray method relative to control; type: functional; summary of the method: as §1
[7] = test system: Pichia kudriavzevii; assay: Ratio of MIC at 24 hrs to MIC at 48 hrs for Candida krusei 193T; type: functional
Summary of the method: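 MICs by EUCAST broth microdilution, with the update for non-fermenting yeasts, incubated at 37 °C. Read at 24, 48 and 72 h as the lowest concentration preventing visible growth.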

[8] = test system: Pichia kudriavzevii; assay: Fungicidal activity against Candida krusei ATCC 14243 assessed as reduction in CFU at 80 uM measured at 24 hrs by time kill assay relative to control; type: functional; conditions: ATCC 14243, 24 h
Summary of the method: (§4)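 EUCAST broth microdilution at 37 °C. From wells at MIC, 2×, 4× and 8× MIC, 10 µL aliquots were taken, serially 10-fold diluted in saline and plated on Sabouraud dextrose agar. Plates were incubated at 37 °C for 24/48 h, and 48 h for Cryptococcus and Geotrichum. Done in duplicate, detection limit 10 CFU/mL. A drop of at least 3 Log10 CFU/mL from the initial inoculum in 24 h counts as fungicidal; a smaller drop counts as fungistatic.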

[9] = test system: Candida parapsilosis; assay: Antifungal activity against Candida parapsilosis 64E measured at 48 hrs by broth dilution assay; type: functional; conditions: Lodderomyces parapsilosis; summary of the method: as §2
[10] = test system: Magnusiomyces capitatus; assay: Antifungal activity against Geotrichum capitatum measured at 24 hrs by broth dilution assay; type: functional; summary of the method: as §2
[11] = test system: Magnusiomyces capitatus; assay: Antifungal activity against Geotrichum capitatum measured at 72 hrs by broth dilution assay; type: functional; summary of the method: as §2
[12] = test system: Candida albicans; assay: Antifungal activity against Candida albicans 15T measured at 24 hrs by broth dilution assay; type: functional; summary of the method: as §2
[13] = test system: Candida parapsilosis; assay: Antifungal activity against Candida parapsilosis 81E measured at 72 hrs by broth dilution assay; type: functional; conditions: Lodderomyces parapsilosis; summary of the method: as §2
[14] = test system: Candida albicans; assay: Antifungal activity against Candida albicans ATCC 60193 measured at 48 hrs by broth dilution assay; type: functional; conditions: ATCC 60193, 48 h; summary of the method: as §2
[15] = test system: Candida albicans; assay: Antifungal activity against Candida albicans 53T measured at 48 hrs by broth dilution assay; type: functional; summary of the method: as §2
[16] = test system: Candida albicans; assay: Antifungal activity against Candida albicans ATCC 60193 up to 96 hrs by broth dilution assay; type: functional
[17] = Antifungal activity against Geotrichum silvicola measured at 24 hrs by broth dilution assay; type: functional; summary of the method: as §2
[18] = test system: Candida albicans; assay: Antifungal activity against wild type Candida albicans CAF2-1 at 10 uM by serial dilution assay; type: functional, organism-based
[19] = test system: Candida parapsilosis; assay: Antifungal activity against Candida parapsilosis ATCC 34136 measured at 72 hrs by broth dilution assay; type: functional; conditions: Lodderomyces parapsilosis, ATCC 34136, 72 h; summary of the method: as §2
[20] = test system: Candida tropicalis; assay: Antifungal activity against Candida tropicalis 86E measured at 72 hrs by broth dilution assay; type: functional; summary of the method: as §2
[21] = test system: Candida albicans; assay: Antifungal activity against Candida albicans 4T measured at 24 hrs by broth dilution assay; type: functional; summary of the method: as §2
[22] = test system: Candida parapsilosis; assay: Antifungal activity against Candida parapsilosis ATCC 34136 measured at 24 hrs by broth dilution assay; type: functional; conditions: Lodderomyces parapsilosis, ATCC 34136, 24 h; summary of the method: as §2
[23] = test system: Magnusiomyces capitatus; assay: Antifungal activity against Geotrichum capitatum up to 96 hrs by broth dilution assay; type: functional
[24] = test system: Candida albicans; assay: Upregulation of orf19.1887 gene expression in Candida albicans SC5314 at 3 uM after 45 mins by microarray method relative to control; type: functional; summary of the method: as §1
[25] = test system: Candida albicans; assay: Antifungal activity against Candida albicans 53T up to 96 hrs by broth dilution assay; type: functional, organism-based
[26] = test system: Candida albicans; assay: Fungicidal activity against Candida albicans ATCC 60193 at 5 uM up to 24 hrs by time kill assay relative to control; type: functional; summary of the method: as §4
[27] = test system: Candida albicans; assay: Antifungal activity against Candida albicans 4T measured at 72 hrs by broth dilution assay; type: functional; summary of the method: as §2
[28] = test system: Candida albicans; assay: Upregulation of CRZ2 gene expression in Candida albicans SC5314 at 3 uM after 45 mins by microarray method relative to control; type: functional; summary of the method: as §3
[29] = test system: Candida albicans; assay: Upregulation of CDR1 gene expression in Candida albicans SC5314 at 3 uM after 15 to 45 mins by qRT-PCR method; type: functional, organism-based
Summary of the method: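 Log-phase C. albicans treated at 3 µM. RNA extracted with glass-bead disruption, then DNase-treated (10 µg per preparation). Target gene CT values were normalized to an endogenous reference. Fold change calculated as mean normalized expression of samples relative to a selected control.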

[30] = test system: Candida albicans; assay: Upregulation of orf19.7336 gene expression in Candida albicans SC5314 at 3 uM after 45 mins by microarray method relative to control; type: functional; summary of the method: as §1

Structure (SMILES): C/C=C/CNC(=N)NCCCCCCCCN1CCCCCCCCNC(=N)NC1=O
- fold change (FC) [1]: 3.52
- Activity [2]: Active
- MIC [3]: 10 µM (≈ 4.36 µg/mL)
- fold change (FC) [4]: 2.88
- Activity [5]: Active
- fold change (FC) [6]: 1.9
- Ratio [7]: 8
- inhibition at 80 µM [8]: 99.9%
- MIC [9]: 40 µM (≈ 17.4 µg/mL)
- Activity [10]: Active
- MIC [11]: 10 µM (≈ 4.36 µg/mL)
- MIC [12]: 5 µM (≈ 2.18 µg/mL)
- MIC [13]: 40 µM (≈ 17.4 µg/mL)
- MIC [14]: 5 µM (≈ 2.18 µg/mL)
- MIC [15]: 5 µM (≈ 2.18 µg/mL)
- Activity [16]: Active
- Activity [17]: Active
- Activity [18]: Active
- MIC [19]: 80 µM (≈ 34.9 µg/mL)
- MIC [20]: 5 µM (≈ 2.18 µg/mL)
- MIC [21]: 5 µM (≈ 2.18 µg/mL)
- MIC [22]: 10 µM (≈ 4.36 µg/mL)
- Activity [23]: Active
- fold change (FC) [24]: 3.44
- Activity [25]: Active
- Activity [26]: 99.9%
- MIC [27]: 5 µM (≈ 2.18 µg/mL)
- fold change (FC) [28]: 2.66
- Activity [29]: Active
- fold change (FC) [30]: 3.49
